Measurements reported in ChEMBL document CHEMBL3868612, “Discovery of a potent and selective ROMK inhibitor with improved pharmacokinetic properties based on an octahydropyrazino[2,1-c][1,4]oxazine scaffold” (Bioorg Med Chem Lett, 2016).

Experiments:
[1] = Stability in dog microsomes assessed as compound remaining at 45 mins; format: ADME, Canis lupus familiaris, Microsome; conditions: read-out: Stability
[2] = molecular target: Cytochrome P450 2C9 (Homo sapiens, UniProt P11712); experiment: Inhibition of CYP2C9 (unknown origin); format: ADME
Chain of Cytochrome P450 2C9 (P11712 whole entry): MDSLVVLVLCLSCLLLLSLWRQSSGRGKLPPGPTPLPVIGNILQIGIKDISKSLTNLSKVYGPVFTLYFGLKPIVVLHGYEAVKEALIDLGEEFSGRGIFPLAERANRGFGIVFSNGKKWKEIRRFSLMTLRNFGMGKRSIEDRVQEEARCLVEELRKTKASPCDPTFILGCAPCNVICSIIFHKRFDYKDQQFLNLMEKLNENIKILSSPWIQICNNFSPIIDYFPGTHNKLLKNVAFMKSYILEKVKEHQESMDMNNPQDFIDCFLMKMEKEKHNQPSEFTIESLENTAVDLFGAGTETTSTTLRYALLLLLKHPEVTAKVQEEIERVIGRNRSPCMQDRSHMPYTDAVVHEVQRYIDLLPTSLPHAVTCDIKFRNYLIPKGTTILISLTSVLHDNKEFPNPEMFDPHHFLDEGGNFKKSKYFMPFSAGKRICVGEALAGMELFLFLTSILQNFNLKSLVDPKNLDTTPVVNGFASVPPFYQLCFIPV

[3] = Stability in human microsomes assessed as compound remaining at 45 mins; format: ADME, Microsome; conditions: read-out: Stability
[4] = Stability in rhesus monkey microsomes assessed as compound remaining at 45 mins; format: ADME, Macaca mulatta, Microsome; conditions: read-out: Stability
[5] = Stability in rat microsomes assessed as compound remaining at 45 mins; format: ADME, Microsome; conditions: read-out: Stability
[6] = molecular target: T1, ATP-sensitive inward rectifier potassium channel 1 (Homo sapiens, UniProt P48048); experiment: Inhibition of human ROMK expressed in CHO cells after 6 mins at -70 mV holding potential by electrophysiology method; format: cell-based
T1 sequence (P48048 whole entry): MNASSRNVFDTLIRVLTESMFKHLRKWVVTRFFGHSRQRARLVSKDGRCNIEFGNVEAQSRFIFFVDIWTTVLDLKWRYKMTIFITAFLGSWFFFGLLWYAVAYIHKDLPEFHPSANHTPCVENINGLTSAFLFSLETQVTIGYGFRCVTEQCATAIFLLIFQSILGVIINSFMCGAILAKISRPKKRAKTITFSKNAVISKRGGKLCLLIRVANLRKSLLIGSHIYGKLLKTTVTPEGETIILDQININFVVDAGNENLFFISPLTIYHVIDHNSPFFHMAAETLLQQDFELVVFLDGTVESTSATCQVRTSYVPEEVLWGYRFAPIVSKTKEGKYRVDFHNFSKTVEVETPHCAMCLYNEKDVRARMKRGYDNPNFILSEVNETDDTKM

[7] = molecular target: Voltage-gated inwardly rectifying potassium channel KCNH2 (Homo sapiens, UniProt Q12809); experiment: Inhibition of human ERG by electrophysiology method
Chain of Voltage-gated inwardly rectifying potassium channel KCNH2 (Q12809 whole entry): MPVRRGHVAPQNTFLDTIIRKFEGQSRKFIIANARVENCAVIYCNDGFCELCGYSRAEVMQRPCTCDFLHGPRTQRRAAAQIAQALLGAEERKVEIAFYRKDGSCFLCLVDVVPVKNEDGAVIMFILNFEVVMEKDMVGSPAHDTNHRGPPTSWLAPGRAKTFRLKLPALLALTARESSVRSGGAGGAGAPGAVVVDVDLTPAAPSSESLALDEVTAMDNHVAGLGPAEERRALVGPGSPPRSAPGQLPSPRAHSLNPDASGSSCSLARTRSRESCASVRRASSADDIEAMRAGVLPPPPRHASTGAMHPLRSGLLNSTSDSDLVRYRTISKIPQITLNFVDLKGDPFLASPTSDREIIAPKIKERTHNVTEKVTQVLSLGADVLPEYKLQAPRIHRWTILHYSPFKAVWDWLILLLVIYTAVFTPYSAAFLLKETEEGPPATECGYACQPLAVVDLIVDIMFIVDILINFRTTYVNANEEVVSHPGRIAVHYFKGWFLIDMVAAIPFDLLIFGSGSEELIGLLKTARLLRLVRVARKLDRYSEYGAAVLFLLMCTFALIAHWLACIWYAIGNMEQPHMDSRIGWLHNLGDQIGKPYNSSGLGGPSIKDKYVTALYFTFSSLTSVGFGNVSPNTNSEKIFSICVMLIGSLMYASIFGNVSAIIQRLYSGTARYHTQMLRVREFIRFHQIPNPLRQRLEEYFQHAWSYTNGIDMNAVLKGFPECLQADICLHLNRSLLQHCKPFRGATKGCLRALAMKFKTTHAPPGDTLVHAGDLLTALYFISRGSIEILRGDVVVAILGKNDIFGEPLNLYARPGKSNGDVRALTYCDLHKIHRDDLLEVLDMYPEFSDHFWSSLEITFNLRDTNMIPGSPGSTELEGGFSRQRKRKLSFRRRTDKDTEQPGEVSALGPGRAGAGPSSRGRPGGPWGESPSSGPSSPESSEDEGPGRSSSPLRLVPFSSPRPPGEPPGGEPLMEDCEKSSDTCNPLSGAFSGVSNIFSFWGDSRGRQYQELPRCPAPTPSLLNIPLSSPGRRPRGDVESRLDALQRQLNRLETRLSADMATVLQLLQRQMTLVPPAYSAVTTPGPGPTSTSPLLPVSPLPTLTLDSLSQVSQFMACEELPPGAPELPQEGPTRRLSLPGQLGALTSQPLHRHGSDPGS

[8] = molecular target: T2, Inward rectifier potassium channel 2 (Homo sapiens, UniProt P63252); experiment: Inhibition of Kir2.1 (unknown origin)
T2 sequence (P63252 whole entry): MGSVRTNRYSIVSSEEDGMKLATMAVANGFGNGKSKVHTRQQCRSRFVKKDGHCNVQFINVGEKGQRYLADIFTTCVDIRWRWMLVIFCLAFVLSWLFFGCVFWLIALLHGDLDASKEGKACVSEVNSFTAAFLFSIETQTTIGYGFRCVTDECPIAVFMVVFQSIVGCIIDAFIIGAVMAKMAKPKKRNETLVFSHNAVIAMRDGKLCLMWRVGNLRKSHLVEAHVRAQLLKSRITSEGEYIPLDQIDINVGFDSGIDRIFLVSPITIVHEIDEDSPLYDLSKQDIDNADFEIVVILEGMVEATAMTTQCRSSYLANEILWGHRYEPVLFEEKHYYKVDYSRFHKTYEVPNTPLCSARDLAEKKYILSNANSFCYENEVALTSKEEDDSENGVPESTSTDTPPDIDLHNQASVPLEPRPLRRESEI

[9] = molecular target: T3, ATP-sensitive inward rectifier potassium channel 10 (Homo sapiens, UniProt P78508); experiment: Inhibition of Kir4.1 (unknown origin)
T3 sequence (P78508 whole entry): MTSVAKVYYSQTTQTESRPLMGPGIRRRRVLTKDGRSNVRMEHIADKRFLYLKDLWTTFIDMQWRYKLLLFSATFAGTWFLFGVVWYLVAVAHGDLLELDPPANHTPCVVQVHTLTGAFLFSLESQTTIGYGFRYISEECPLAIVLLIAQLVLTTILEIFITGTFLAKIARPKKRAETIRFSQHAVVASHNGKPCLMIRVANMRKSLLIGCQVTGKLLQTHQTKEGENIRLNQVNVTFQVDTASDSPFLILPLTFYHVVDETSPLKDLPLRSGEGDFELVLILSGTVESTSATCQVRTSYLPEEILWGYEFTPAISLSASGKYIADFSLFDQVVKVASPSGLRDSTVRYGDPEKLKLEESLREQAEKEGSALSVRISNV

[10] = molecular target: Voltage-dependent L-type calcium channel subunit alpha-1C (Homo sapiens, UniProt Q13936); experiment: Inhibition of Cav1.2 (unknown origin)
Chain of Voltage-dependent L-type calcium channel subunit alpha-1C (Q13936 whole entry): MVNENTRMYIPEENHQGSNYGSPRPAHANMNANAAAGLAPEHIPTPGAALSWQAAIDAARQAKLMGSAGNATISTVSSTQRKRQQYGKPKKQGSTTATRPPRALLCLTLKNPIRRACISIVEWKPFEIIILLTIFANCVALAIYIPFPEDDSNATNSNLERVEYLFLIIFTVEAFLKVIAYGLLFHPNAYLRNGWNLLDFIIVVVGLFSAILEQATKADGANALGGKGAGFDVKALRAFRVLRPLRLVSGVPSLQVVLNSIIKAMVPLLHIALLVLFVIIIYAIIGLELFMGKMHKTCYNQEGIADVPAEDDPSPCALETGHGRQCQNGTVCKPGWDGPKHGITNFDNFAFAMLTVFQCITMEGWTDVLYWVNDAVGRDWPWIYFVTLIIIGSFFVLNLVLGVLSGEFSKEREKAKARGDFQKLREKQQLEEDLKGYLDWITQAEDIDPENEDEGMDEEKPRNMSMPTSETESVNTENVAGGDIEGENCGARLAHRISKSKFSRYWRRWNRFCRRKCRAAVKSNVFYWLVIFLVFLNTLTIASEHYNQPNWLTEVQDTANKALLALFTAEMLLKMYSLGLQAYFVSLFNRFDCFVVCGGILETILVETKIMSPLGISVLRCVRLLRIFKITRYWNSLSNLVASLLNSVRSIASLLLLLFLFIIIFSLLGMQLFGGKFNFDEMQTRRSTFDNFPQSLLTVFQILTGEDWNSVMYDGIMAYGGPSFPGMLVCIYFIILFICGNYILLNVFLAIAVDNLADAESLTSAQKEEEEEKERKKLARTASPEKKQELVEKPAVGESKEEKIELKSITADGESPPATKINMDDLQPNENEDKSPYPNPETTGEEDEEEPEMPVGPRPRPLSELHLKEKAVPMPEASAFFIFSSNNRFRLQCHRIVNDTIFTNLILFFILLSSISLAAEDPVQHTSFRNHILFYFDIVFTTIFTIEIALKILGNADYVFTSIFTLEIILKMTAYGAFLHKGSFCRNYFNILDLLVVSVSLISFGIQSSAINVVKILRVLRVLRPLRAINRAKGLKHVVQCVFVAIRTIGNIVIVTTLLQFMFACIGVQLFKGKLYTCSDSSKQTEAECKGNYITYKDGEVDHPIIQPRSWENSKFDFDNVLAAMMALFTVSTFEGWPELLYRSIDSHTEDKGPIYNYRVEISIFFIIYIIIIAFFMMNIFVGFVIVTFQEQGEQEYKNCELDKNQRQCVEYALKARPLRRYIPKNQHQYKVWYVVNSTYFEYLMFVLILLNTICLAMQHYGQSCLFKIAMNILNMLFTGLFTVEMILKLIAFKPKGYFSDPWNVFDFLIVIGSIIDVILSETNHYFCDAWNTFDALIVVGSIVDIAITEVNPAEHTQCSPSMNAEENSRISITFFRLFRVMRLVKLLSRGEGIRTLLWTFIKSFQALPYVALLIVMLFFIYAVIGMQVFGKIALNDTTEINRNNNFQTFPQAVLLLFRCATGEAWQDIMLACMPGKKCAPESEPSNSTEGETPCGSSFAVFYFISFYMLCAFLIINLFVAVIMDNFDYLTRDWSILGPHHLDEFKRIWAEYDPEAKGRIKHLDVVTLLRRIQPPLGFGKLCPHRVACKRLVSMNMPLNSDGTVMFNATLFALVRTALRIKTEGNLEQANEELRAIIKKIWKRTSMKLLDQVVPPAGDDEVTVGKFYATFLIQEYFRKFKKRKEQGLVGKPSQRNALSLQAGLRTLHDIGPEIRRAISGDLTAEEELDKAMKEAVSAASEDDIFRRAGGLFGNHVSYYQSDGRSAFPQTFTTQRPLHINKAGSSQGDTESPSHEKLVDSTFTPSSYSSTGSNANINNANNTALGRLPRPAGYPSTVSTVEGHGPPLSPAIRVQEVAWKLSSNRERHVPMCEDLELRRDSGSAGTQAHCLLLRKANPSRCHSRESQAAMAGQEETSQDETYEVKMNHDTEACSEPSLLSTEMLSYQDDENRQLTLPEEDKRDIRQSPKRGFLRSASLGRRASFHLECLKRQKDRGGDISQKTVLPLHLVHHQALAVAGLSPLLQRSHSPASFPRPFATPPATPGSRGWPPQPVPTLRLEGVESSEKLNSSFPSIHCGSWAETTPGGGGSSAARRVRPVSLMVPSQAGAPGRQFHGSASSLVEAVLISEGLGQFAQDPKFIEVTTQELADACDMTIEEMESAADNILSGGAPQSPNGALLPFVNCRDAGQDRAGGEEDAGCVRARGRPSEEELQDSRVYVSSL

[11] = molecular target: T4, Somatostatin receptor type 2 (Homo sapiens, UniProt P30874); experiment: Inhibition of Somatostatin receptor type 2 (unknown origin) at 10 uM by radioligand binding assay relative to control
T4 sequence (P30874 whole entry): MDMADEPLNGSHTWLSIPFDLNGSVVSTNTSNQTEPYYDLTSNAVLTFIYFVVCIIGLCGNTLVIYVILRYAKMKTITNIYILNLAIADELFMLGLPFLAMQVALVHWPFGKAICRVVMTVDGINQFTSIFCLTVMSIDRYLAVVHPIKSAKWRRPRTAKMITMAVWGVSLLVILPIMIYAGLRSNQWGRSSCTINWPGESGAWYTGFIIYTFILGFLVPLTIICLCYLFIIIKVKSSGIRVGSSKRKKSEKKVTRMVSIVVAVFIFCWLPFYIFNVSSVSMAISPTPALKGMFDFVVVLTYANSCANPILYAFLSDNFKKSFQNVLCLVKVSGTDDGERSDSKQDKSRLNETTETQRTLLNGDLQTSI
Summary of the method: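 Run within a 115-assay off-target panel of enzyme and radioligand binding assays. Inhibition of somatostatin sst2 ligand binding was recorded at a single concentration of 10 μM.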

[12] = molecular target: T4, Somatostatin receptor type 2; experiment: Inhibition of Somatostatin receptor type 2 (unknown origin) by radioligand binding assay
[13] = molecular target: Cytochrome P450 3A4 (Homo sapiens, UniProt P08684); experiment: Inhibition of CYP3A4 (unknown origin); format: ADME
Chain of Cytochrome P450 3A4 (P08684 whole entry): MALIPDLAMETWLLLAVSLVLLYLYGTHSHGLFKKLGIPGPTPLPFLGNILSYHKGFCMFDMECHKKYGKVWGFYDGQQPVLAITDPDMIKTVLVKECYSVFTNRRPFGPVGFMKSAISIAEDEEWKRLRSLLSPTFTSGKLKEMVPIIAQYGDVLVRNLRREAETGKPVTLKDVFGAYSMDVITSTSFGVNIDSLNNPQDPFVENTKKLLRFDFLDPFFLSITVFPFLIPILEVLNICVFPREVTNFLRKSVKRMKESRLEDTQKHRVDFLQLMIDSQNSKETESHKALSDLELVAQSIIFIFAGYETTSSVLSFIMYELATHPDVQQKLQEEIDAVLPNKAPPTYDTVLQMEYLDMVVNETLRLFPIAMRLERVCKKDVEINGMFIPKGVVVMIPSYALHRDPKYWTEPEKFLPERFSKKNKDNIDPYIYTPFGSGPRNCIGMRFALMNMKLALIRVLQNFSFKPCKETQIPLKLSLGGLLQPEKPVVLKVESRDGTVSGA

[14] = molecular target: Cytochrome P450 2D6 (Homo sapiens, UniProt P10635); experiment: Inhibition of CYP2D6 (unknown origin); format: ADME
[15] = Unbound fraction in rat plasma; format: ADME, cell-free
[16] = Unbound fraction in dog plasma; format: ADME, cell-free, Canis lupus familiaris
[17] = Unbound fraction in rhesus monkey plasma; format: ADME, cell-free, Macaca mulatta
[18] = Unbound fraction in human plasma; format: ADME, cell-free
[19] = Dose normalized AUC in Sprague-Dawley rat at 2 mg/kg, po; format: ADME, organism-based; conditions: in vivo
[20] = Half life in Sprague-Dawley rat at 1 mg/kg, iv or 2 mg/kg, po; format: ADME, organism-based; conditions: in vivo
[21] = Oral bioavailability in Sprague-Dawley rat at 2 mg/kg; format: ADME, organism-based; conditions: in vivo
[22] = Dose normalized AUC in Beagle dog at 2 mg/kg, po administered qd; format: ADME, organism-based, Canis lupus familiaris; conditions: in vivo
[23] = Half life in Beagle dog at 1 mg/kg, iv or 2 mg/kg, po administered qd; format: ADME, organism-based, Canis lupus familiaris; conditions: in vivo
[24] = Oral bioavailability in Beagle dog at 2 mg/kg administered qd; format: ADME, organism-based, Canis lupus familiaris; conditions: in vivo
[25] = Dose normalized AUC in rhesus monkey at 2 mg/kg, po administered qd; format: ADME, organism-based, Macaca mulatta; conditions: in vivo
[26] = Half life in rhesus monkey at 1 mg/kg, iv or 2 mg/kg, po administered qd; format: ADME, organism-based, Macaca mulatta; conditions: in vivo
[27] = Oral bioavailability in rhesus monkey at 2 mg/kg, qd; format: ADME, organism-based, Macaca mulatta; conditions: in vivo
[28] = tested on: Rattus norvegicus; experiment: Antihypertensive activity in […] rat model assessed as change in systolic blood pressure at 10 mg/kg, po administered qd measured on day 3; format: functional
Summary of the method: (§1)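 Spontaneously hypertensive rats were dosed orally once daily for 3 days. Systolic blood pressure change was read on day 3 relative to vehicle, with n = 5 per group.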

[29] = tested on: Rattus norvegicus; experiment: Antihypertensive activity in […] rat model assessed as change in systolic blood pressure at 30 mg/kg, po administered qd measured on day 3; format: functional; summary of the method: as §1
[30] = tested on: Rattus norvegicus; experiment: Antihypertensive activity in […] rat model assessed as change in systolic blood pressure at 25 mg/kg, po administered qd measured on day 3; format: functional; summary of the method: as §1
[31] = Cardiotoxicity in anesthetized cardiovascular guinea pig model assessed as change in QTc interval administered as iv infusion; format: toxicity, organism-based, Cavia porcellus, Heart; conditions: in vivo
Summary of the method: (§2)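 Anesthetized guinea pig cardiovascular model, n = 3. The compound was given by IV infusion while the QTc interval was monitored. Unbound plasma concentration was taken as the maximal average peak value.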

[32] = Maximum free plasma concentration in iv dosed anesthetized cardiovascular guinea pig model; format: ADME, organism-based, Cavia porcellus; conditions: in vivo; summary of the method: as §2

`Cc1c([C@@H]2CN3CCN(C(=O)Cc4ccc(-n5cnnn5)cn4)C[C@H]3CO2)ccc(F)c1C#N` showed a remaining at 0.75 h [1] of 82%, an IC50 [2] of over 50 µM and a remaining at 0.75 h [3] of 89%. The remaining at 0.75 h [4] was 72%, the remaining at 0.75 h [5] was 85% and the IC50 [6] was 0.073 µM. It also gave an IC50 [7] of 20.3 µM, an IC50 [8] of over 100 µM and an IC50 [9] of over 100 µM. The IC50 [10] was over 30 µM, the inhibition [11] was over 50% and the IC50 [12] was 4.1 µM. The IC50 [13] was over 50 µM, the IC50 [14] was over 50 µM and the fraction unbound [15] was 0.48. For the same compound, the fraction unbound [16] was 0.52, the fraction unbound [17] was 0.6 and the fraction unbound [18] was 0.58. The AUC/dose [19] was 0.79 µM·kg·h/mg, the half-life [20] was 1.5 h and the bioavailability [21] was 46%. It also gave an AUC/dose [22] of 16.7 µM·kg·h/mg, a half-life [23] of 17.3 h and a bioavailability [24] of 100%. The AUC/dose [25] was 6 µM·kg·h/mg, the half-life [26] was 5 h and the bioavailability [27] was 67%. It also gave an Activity [28] of -16 mmHg, an Activity [29] of -16 mmHg and an Activity [30] of -12 mmHg. For the same compound, the Activity [31] was “Non-Toxic” and the “Cp(f)max” value [32] was 83 µM.
